# What was measured:
# Type in all cases: functional
# [1] = system: Nakaseomyces glabratus; assay: Antifungal activity against Candida glabrata ATCC 90030 after 48 hrs by broth microdilution method; settings: ATCC 90030, 48 h
# Method in brief: (§1)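 CLSI M27-A2 (yeasts) / M38-A (moulds) broth microdilution in RPMI 1640 buffered to pH 7.0 with 0.165 M MOPS. Malassezia furfur got the same medium supplemented with glucose, bile salts, glycerol, glycerol monostearate and Tween 20. Final inoculum 0.65 × 10^3–2.5 × 10^3 CFU/ml for yeasts and 0.87 × 10^4–3.8 × 10^4 CFU/ml for filamentous fungi. Incubation at 35°C except M. racemosus and F. solani, which were held at 30°C.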
# [2] = system: Meyerozyma guilliermondii; assay: Antifungal activity against Candida guilliermondii IFO 10279 after 48 hrs by broth microdilution method; settings: IFO 10279, 48 h; method in brief: as §1
# [3] = system: Candida parapsilosis; assay: Antifungal activity against Candida parapsilosis NBRC 10219 after 48 hrs by broth microdilution method; settings: Lodderomyces parapsilosis, NBRC 10219, 48 h
# Method in brief: (§2)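 CLSI M27-A2 (yeasts) or M38-A (A. fumigatus) broth microdilution in RPMI 1640 buffered to pH 7.0 with 0.165 M MOPS. Final inocula were 0.65–2.5 × 10^3 CFU/ml for yeasts and 0.87–3.8 × 10^4 CFU/ml for filamentous fungi. Incubation was at 35°C for about 48 h (72 h for C. neoformans). MIC was the lowest concentration giving a prominent (~50%) turbidity drop versus growth control; amphotericin B required complete inhibition.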
# [4] = system: Candida tropicalis; assay: Antifungal activity against Candida tropicalis IFO 1400 after 48 hrs by broth microdilution method; settings: IFO 1400, 48 h; method in brief: as §1
# [5] = system: Cryptococcus neoformans; assay: Antifungal activity against Cryptococcus neoformans ATCC 90112 after 72 hrs by broth microdilution method; settings: ATCC 90112, 72 h; method in brief: as §2
# [6] = system: Cryptococcus neoformans; assay: Antifungal activity against Cryptococcus neoformans TIMM 0354 after 72 hrs by broth microdilution method; settings: TIMM 0354, 72 h; method in brief: as §2
# [7] = system: Aspergillus fumigatus; assay: Antifungal activity against Aspergillus fumigatus ATCC 16424 after 48 hrs by broth microdilution method; settings: ATCC 16424, 48 h; method in brief: as §2
# [8] = system: Aspergillus niger; assay: Antifungal activity against Aspergillus niger NBRC 33023 after 48 hrs by broth microdilution method; settings: NBRC 33023, 48 h; method in brief: as §1
# [9] = system: Aspergillus terreus; assay: Antifungal activity against Aspergillus terreus NBRC 33026 after 48 hrs by broth microdilution method; settings: NBRC 33026, 48 h; method in brief: as §1
# [10] = system: Scedosporium boydii; assay: Antifungal activity against Pseudallescheria boydii NBRC 32229 after 72 hrs by broth microdilution method; settings: NBRC 32229, 72 h; method in brief: as §1
# [11] = system: Rhizopus arrhizus; assay: Antifungal activity against Rhizopus oryzae NBRC 31005 after 24 hrs by broth microdilution method; settings: NBRC 31005, 24 h; method in brief: as §1
# [12] = system: Lichtheimia corymbifera; assay: Antifungal activity against Absidia corymbifera NBRC 4009 after 24 hrs by broth microdilution method; settings: NBRC 4009, 24 h; method in brief: as §1
# [13] = system: Trichophyton rubrum; assay: Antifungal activity against Trichophyton rubrum NBRC 5467 after 72 hrs by broth microdilution method; settings: NBRC 5467, 72 h; method in brief: as §1
# [14] = system: Candida albicans; assay: Antifungal activity against Candida albicans ATCC 96901 after 47 hrs by broth microdilution method; settings: ATCC 96901, 47 h
# Method in brief: (§3)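 Fluconazole-resistant or susceptible-dose-dependent ATCC C. albicans strains were tested by CLSI M27-A2 broth microdilution in RPMI 1640–0.165 M MOPS, pH 7.0, with a final inoculum of 1.1–1.5 × 10^3 CFU/ml at 35°C for about 47 h. MIC was the lowest concentration with a prominent (~50%) turbidity decrease relative to growth control; amphotericin B was read at complete inhibition.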
# [15] = system: Candida albicans; assay: Antifungal activity against Candida albicans ATCC MYA-573 after 47 hrs by broth microdilution method; settings: ATCC MYA-573, 47 h; method in brief: as §3
# [16] = system: Candida albicans; assay: Antifungal activity against Candida albicans ATCC MYA-574 after 47 hrs by broth microdilution method; settings: ATCC MYA-574, 47 h
# Method in brief: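 Fluconazole-resistant or susceptible-dose-dependent C. albicans ATCC strains were tested by broth microdilution in RPMI 1640-MOPS. Inoculum was 1.1 × 10^3–1.5 × 10^3 CFU/ml, with incubation at 35°C for about 47 h. Yeast MIC was read as about 50% turbidity decrease relative to growth control, except amphotericin B, read at complete inhibition.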
# [17] = system: Candida albicans; assay: Antifungal activity against Candida albicans ATCC MYA-575 after 47 hrs by broth microdilution method; settings: ATCC MYA-575, 47 h; method in brief: as §3
# [18] = system: Candida albicans; assay: Antifungal activity against Candida albicans ATCC MYA-1003 after 47 hrs by broth microdilution method; settings: ATCC MYA-1003, 47 h; method in brief: as §3
# [19] = system: Nakaseomyces glabratus; assay: Antifungal activity against Candida glabrata clinical isolates after 48 hrs by broth microdilution method
# Method in brief: (§4)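 Clinical isolates from Japanese hospitals or culture collections were tested by broth microdilution in RPMI 1640-MOPS. Inoculum was 0.57 × 10^3–2.5 × 10^3 CFU/ml for yeasts and 0.4 × 10^4–3.3 × 10^4 CFU/ml for filamentous fungi. Incubation was at 35°C for about 48 h, or 72 h where footnoted. Results were summarised as MIC range, MIC50 and MIC90.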
# [20] = system: Candida parapsilosis; assay: Antifungal activity against Candida parapsilosis clinical isolates after 48 hrs by broth microdilution method; settings: Lodderomyces parapsilosis
# Method in brief: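 Japanese hospital Candida isolates were tested by CLSI M27-A2 broth microdilution in RPMI 1640–MOPS, pH 7.0, with inocula of 0.57–2.5 × 10^3 CFU/ml at 35°C for about 48 h. Inocula came from 24-h potato dextrose agar cultures. MIC was the lowest concentration with about 50% turbidity reduction versus growth control (complete inhibition for amphotericin B). Range, MIC50 and MIC90 were reported.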
# [21] = system: Cryptococcus neoformans; assay: Antifungal activity against Cryptococcus neoformans clinical isolates after 72 hrs by broth microdilution method; method in brief: as §4
Compound,MFC [1] [µg/mL],MIC [1] [µg/mL],MFC [2] [µg/mL],MIC [2] [µg/mL],MFC [3] [µg/mL],MIC [3] [µg/mL],MFC [4] [µg/mL],MIC [4] [µg/mL],MFC [5] [µg/mL],MIC [5] [µg/mL],MFC [6] [µg/mL],MIC [6] [µg/mL],MFC [7] [µg/mL],MIC [7] [µg/mL],MFC [8] [µg/mL],MIC [8] [µg/mL],MFC [9] [µg/mL],MIC [9] [µg/mL],MFC [10] [µg/mL],MIC [10] [µg/mL],also measured
C[C@@H](c1ncncc1F)[C@](O)(Cn1cncn1)c1ccc(F)cc1F [VORICONAZOLE],> 64,0.25,0.5,0.0625,> 64,0.0313,> 64,0.0625,> 64,0.0313,> 64,0.0313,32,0.25,16,0.5,32,0.5,> 64,1,MFC [11]: 32 µg/mL; MIC [11]: 8 µg/mL; MFC [12]: > 64 µg/mL; MIC [12]: 32 µg/mL; MFC [13]: > 64 µg/mL; MIC [13]: 0.0313 µg/mL; MIC [14]: 0.5 µg/mL; MIC [15]: 0.25 µg/mL; MIC [16]: 0.25 µg/mL; MIC [17]: 0.0625 µg/mL; MIC [18]: 0.5 µg/mL; MIC50 [19]: 0.125 µg/mL; MIC90 [19]: 0.5 µg/mL; MIC50 [20]: 0.0156 µg/mL; MIC90 [20]: 0.0313 µg/mL; MIC50 [21]: 0.0313 µg/mL; MIC90 [21]: 0.0625 µg/mL
OC(Cn1cncn1)(Cn1cncn1)c1ccc(F)cc1F [FLUCONAZOLE],> 64,8,> 64,4,> 64,1,> 64,2,> 64,1,> 64,2,> 64,> 64,> 64,> 64,> 64,> 64,> 64,16,MFC [11]: > 64 µg/mL; MIC [11]: > 64 µg/mL; MFC [12]: > 64 µg/mL; MIC [12]: > 64 µg/mL; MFC [13]: > 64 µg/mL; MIC [13]: 0.25 µg/mL; MIC [14]: > 64 µg/mL; MIC [15]: > 64 µg/mL; MIC [16]: 64 µg/mL; MIC [17]: 16 µg/mL; MIC [18]: 64 µg/mL; MIC50 [20]: 0.5 µg/mL; MIC90 [20]: 1 µg/mL; MIC50 [21]: 2 µg/mL; MIC90 [21]: 4 µg/mL
